Converted amounts (≈) assume the structure as drawn. The source made the active and inactive calls. The rule behind the calls is not given here.
Key:
Zygosaccharomyces bailii [1] = assay: Antifungal activity against Zygosaccharomyces bailii assessed as growth inhibition measured after 48 hr by macrodilution assay; assay type: functional
Zygosaccharomyces bailii [2] = assay: Antifungal activity against Zygosaccharomyces bailii assessed as growth inhibition at MFC measured after 24 hr by macrodilution assay in presence of cycloheximide protein synthesis inhibitor; assay type: functional, organism-based
Summary of the method: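 Z. bailii ATCC 60483 exponential cells grown in YPD broth at 30 °C with 50 µg/mL cycloheximide. After 24 h, agent added at its MFC. Viable counts by serial dilution in sterile saline, plating on YPD agar, 48 h at 30 °C, then colony counting.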

Saccharomyces cerevisiae [3] = assay: Antifungal activity against Saccharomyces cerevisiae ATCC 7754 assessed as reduction in plasma membrane fluidity at 25 ug/mL
Zygosaccharomyces bailii [4] = assay: Antifungal activity against Zygosaccharomyces bailii assessed as reduction in cell viability at 100 ug/mL treated at 24, 48 and 72 hr measured after 1 hr of each addition
Zygosaccharomyces bailii [5] = assay: Antifungal activity against Zygosaccharomyces bailii assessed as growth inhibition measured at pH 9 after 48 hr by macrodilution assay; assay type: functional
Summary of the method: (§1)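 Broth macrodilution in YPD adjusted to the stated pH, Z. bailii ATCC 60483. Serial 2-fold dilutions in DMF (1% final) added to broth; inoculum 10^5 CFU/mL from a 5 h 30 °C preculture. Static incubation, 30 °C, 48 h. MIC is the lowest concentration with no visible growth; MFC is the lowest with no regrowth after 48 h subculture in drug-free YPD.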

Zygosaccharomyces bailii [6] = assay: Antifungal activity against Zygosaccharomyces bailii assessed as growth inhibition measured at pH 7 after 48 hr by macrodilution assay; assay type: functional; summary of the method: as §1
Zygosaccharomyces bailii [7] = assay: Antifungal activity against Zygosaccharomyces bailii assessed as growth inhibition measured at pH 5 after 48 hr by macrodilution assay; assay type: functional; summary of the method: as §1
Zygosaccharomyces bailii [8] = assay: Antifungal activity against Zygosaccharomyces bailii assessed as growth inhibition measured at pH 3 after 48 hr by macrodilution assay; assay type: functional; summary of the method: as §1
Zygosaccharomyces bailii [9] = assay: Inhibition of cell growth in Zygosaccharomyces bailii at 50 ug/mL; assay type: functional, organism-based
Summary of the method: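 Exponentially growing Z. bailii ATCC 60483 in YPD broth at 30 °C with drug at 0, 50 or 100 µg/mL. Viable counts taken over time by serial dilution in sterile saline and plating on YPD agar, 48 h at 30 °C, then CFU counted.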

Saccharomyces cerevisiae [10] = assay: Antifungal activity against Saccharomyces cerevisiae ATCC 7754 assessed as reduction in plasma membrane fluidity at 100 ug/mL

Which results are given for `C/C=C/C=C/C(=O)O` [SORBIC ACID]?
MFC (Zygosaccharomyces bailii [1]): 1600 µg/mL (≈ 14.3 mM); MFC (Zygosaccharomyces bailii [1]; read-out: MFC): 800 µg/mL (≈ 7.13 mM)

For `CCC/C=C/C(=O)O` [(2E)-HEXENOIC ACID], which MFC (Zygosaccharomyces bailii [1]) is on record?
The MFC was 1600 µg/mL (≈ 14 mM).

What about the MFC (Zygosaccharomyces bailii [1]; read-out: MFC) of the same compound?
Its MFC is 800 µg/mL (≈ 7.01 mM).

How did the “growth inhibition (GI)” value (Zygosaccharomyces bailii [2]) turn out when `CC1(C)CCC[C@]2(C)[C@@H](C=O)C(C=O)=CC[C@@H]12` [POLYGODIAL] was run?
Its value is “Active”.

What about the MFC (Zygosaccharomyces bailii [1]) of the same compound?
Its MFC is 50 µg/mL (≈ 0.213 mM).

And the MFC (Zygosaccharomyces bailii [1]; read-out: MFC)?
Its MFC is 50 µg/mL (≈ 0.213 mM).

What about the Activity (Saccharomyces cerevisiae [3]) of the same compound?
Its Activity is “Active”.

What about the inhibition (Zygosaccharomyces bailii [4]) of the same compound?
The inhibition was “Active”.

`C/C=C/c1ccc(OC)cc1` [ANETHOLE] was tested. Which MFC (Zygosaccharomyces bailii [5]) did it give?
Its MFC is 1600 µg/mL (≈ 10.8 mM).

And the MIC (Zygosaccharomyces bailii [5])?
The MIC was 1600 µg/mL (≈ 10.8 mM).

And the MFC (Zygosaccharomyces bailii [6])?
The MFC was 1600 µg/mL (≈ 10.8 mM).

What about the MIC (Zygosaccharomyces bailii [6]) of the same compound?
Its MIC is 800 µg/mL (≈ 5.4 mM).

And the MFC (Zygosaccharomyces bailii [7])?
The MFC was 1600 µg/mL (≈ 10.8 mM).

And the MIC (Zygosaccharomyces bailii [7])?
The MIC was 400 µg/mL (≈ 2.7 mM).

And the MFC (Zygosaccharomyces bailii [8])?
The MFC was 1600 µg/mL (≈ 10.8 mM).

And the MIC (Zygosaccharomyces bailii [8])?
The MIC was 100 µg/mL (≈ 0.675 mM).

What about the MFC (Zygosaccharomyces bailii [1]) of the same compound?
The MFC was 400 µg/mL (≈ 2.7 mM).

And the MFC (Zygosaccharomyces bailii [1]; read-out: MFC)?
The MFC was 200 µg/mL (≈ 1.35 mM).

How did the MFC (Zygosaccharomyces bailii [1]) turn out when `C/C=C/C=C/C(=O)OC` [METHYL SORBATE] was run?
The MFC was greater than 3200 µg/mL.

And the MFC (Zygosaccharomyces bailii [1]; read-out: MFC)?
Its MFC is greater than 3200 µg/mL.

`C[C@@H]1C[C@@H]([C@H](O)CC2CC(=O)NC(=O)C2)C(=O)[C@@H](C)C1` was tested. Which inhibition (Zygosaccharomyces bailii [9]) did it give?
The inhibition was “Active”.

Which MFC (Zygosaccharomyces bailii [1]) does the source give for `CCC/C=C\C(=O)O` [(2Z)-HEXENOIC ACID] here?
Its MFC is 1600 µg/mL (≈ 14 mM).

What about the MFC (Zygosaccharomyces bailii [1]; read-out: MFC) of the same compound?
Its MFC is 800 µg/mL (≈ 7.01 mM).

How did the MFC (Zygosaccharomyces bailii [1]) turn out when `Clc1ccc(COC(Cn2ccnc2)c2ccc(Cl)cc2Cl)c(Cl)c1` (stereo not given) [MICONAZOLE] was run?
Its MFC is 12.5 µg/mL (≈ 0.03 mM).

And the MFC (Zygosaccharomyces bailii [1]; read-out: MFC)?
The MFC was 12.5 µg/mL (≈ 0.03 mM).

`CCCCCC(=O)O` [HEXANOATE] was tested. Which MFC (Zygosaccharomyces bailii [1]) did it give?
The MFC was 3200 µg/mL (≈ 27.5 mM).

What about the MFC (Zygosaccharomyces bailii [1]; read-out: MFC) of the same compound?
The MFC was 800 µg/mL (≈ 6.89 mM).

`CCCCCCCCOC(=O)c1cc(O)c(O)c(O)c1` was tested. Which Activity (Saccharomyces cerevisiae [10]) did it give?
The Activity was “Active”.

For `CCCCCCCCO`, which Activity (Saccharomyces cerevisiae [10]) is on record?
The Activity was “inactive”.

Reference: ChEMBL document CHEMBL3045311, “Naturally occurring antifungal agents against Zygosaccharomyces bailii and their synergism” (2005)
